Test results: ChEMBL document CHEMBL5252671, “Design, synthesis and evaluation of the anti-breast cancer activity of 1,3-oxazolo[4,5-d]pyrimidine and 1,3-oxazolo[5,4-d]pyrimidine derivatives” (2023)

Legend:
Format in all cases: functional
MCF7 [1] = experiment: Antiproliferative activity against human MCF7 cells assessed as inhibition of cell growth at 1 X 10^-5 M measured for 48 hrs by sulforhodamine B assay relative to control; conditions: MCF7, 48 h, dose 1 10^-5M
Outline: (§1)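 NCI one-dose screen. Cells were seeded at 5000-40000/well in RPMI 1640 with 5% FBS and 2 mM L-glutamine and preincubated 24 h at 37 °C in 5% CO2. Compound was added at 10⁻⁵ M for 48 h. Cells were then fixed with 10% TCA, stained with sulforhodamine B, washed with 1% acetic acid, solubilized in 10 mM Tris and read as OD at 510 nm.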

MDA-MB-231 [2] = experiment: Antiproliferative activity against human MDA-MB-231 cells assessed as inhibition of cell growth at 1 X 10^-5 M measured for 48 hrs by sulforhodamine B assay relative to control; conditions: MDA-MB-231, 48 h, dose 1 10^-5M; outline: as §1
Hs-578T [3] = experiment: Antiproliferative activity against human Hs-578T cells assessed as inhibition of cell growth at 1 X 10^-5 M measured for 48 hrs by sulforhodamine B assay relative to control; conditions: dose 1 10^-5M; outline: as §1
BT-549 [4] = experiment: Antiproliferative activity against human BT-549 cells assessed as inhibition of cell growth at 1 X 10^-5 M measured for 48 hrs by sulforhodamine B assay relative to control; conditions: BT-549, 48 h, dose 1 10^-5M; outline: as §1
T47D [5] = experiment: Antiproliferative activity against human T47D cells assessed as inhibition of cell growth at 1 X 10^-5 M measured for 48 hrs by sulforhodamine B assay relative to control; conditions: dose 1 10^-5M; outline: as §1
MDA-MB-468 [6] = experiment: Antiproliferative activity against human MDA-MB-468 cells assessed as inhibition of cell growth at 1 X 10^-5 M measured for 48 hrs by sulforhodamine B assay relative to control; conditions: MDA-MB-468, 48 h, dose 1 10^-5M; outline: as §1
MCF7 [7] = experiment: Anticancer activity against human MCF7 cells measured at 48 hrs
Outline: (§2)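 NCI DTP five-dose screen on the breast subpanel: compound at 0.01, 0.1, 1, 10 and 100 μM for 48 h. Cell density read by sulforhodamine B (protein content). GI50, TGI and LC50 were derived from the T, T0 and C optical densities using the NCI formulas.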

MDA-MB-231 [8] = experiment: Anticancer activity against human MDA-MB-231 cells measured at 48 hrs; outline: as §2
Hs-578T [9] = experiment: Anticancer activity against human Hs-578T cells measured at 48 hrs; outline: as §2
BT-549 [10] = experiment: Anticancer activity against human BT-549 cells measured at 48 hrs; outline: as §2
T47D [11] = experiment: Anticancer activity against human T47D cells measured at 48 hrs; conditions: for CC50: read-out: LC50 (the source's name); outline: as §2
MDA-MB-468 [12] = experiment: Anticancer activity against human MDA-MB-468 cells measured at 48 hrs; outline: as §2

| SMILES | inhibition at 10 µM (MCF7 [1]) [%] | inhibition at 10 µM (MDA-MB-231 [2]) [%] | inhibition at 10 µM (Hs-578T [3]) [%] | inhibition at 10 µM (BT-549 [4]) [%] | inhibition at 10 µM (T47D [5]) [%] | inhibition at 10 µM (MDA-MB-468 [6]) [%] | GI50 (MCF7 [7]) [µM] | LC50 (concentration giving 50% net cell kill) (MCF7 [7]) [µM] | TGI (MCF7 [7]) [µM] | GI50 (MDA-MB-231 [8]) [µM] | LC50 (concentration killing 50% of starting cells) (MDA-MB-231 [8]) [µM] | TGI (MDA-MB-231 [8]) [µM] | GI50 (Hs-578T [9]) [µM] | TGI (Hs-578T [9]) [µM] | GI50 (BT-549 [10]) [µM] | TGI (BT-549 [10]) [µM] | GI50 (T47D [11]) [µM] | TGI (T47D [11]) [µM] | GI50 (MDA-MB-468 [12]) [µM] | LC50 (concentration giving 50% net cell kill) (MDA-MB-468 [12]) [µM] | further results |
| --- | --- | --- | --- | --- | --- | --- | --- | --- | --- | --- | --- | --- | --- | --- | --- | --- | --- | --- | --- | --- | --- |
| c1ccc(-c2nc(N3CCCNCC3)c3nc(-c4ccccc4)oc3n2)cc1 | 167 | 103 | 16 | 5 | 53 | 153 | 1.67 | 6.67 | 3.34 | 1.72 | 5.99 | 3.21 | 1.86 | 3.94 | 1.78 | 3.29 | 1.78 | 3.64 | 1.72 | 6.57 | LC50 (50% lethal concentration) (Hs-578T [9]): 8.34 µM; CC50 (T47D [11]): 7.42 µM; TGI (MDA-MB-468 [12]): 3.37 µM |
| Cc1ccc(-c2nc3nc(-c4ccccc4)nc(N4CCNCC4)c3o2)cc1 | 166 | 179 | 151 | 172 | 168 | 187 | 0.33 | 5.74 | 1.45 | 0.26 | 2.61 | 0.67 | 2.02 | 4.22 | 1.72 | 3.2 | 0.35 | 1.51 | 0.29 | 4.84 | LC50 (concentration giving 50% net cell kill) (BT-549 [10]): 5.99 µM; CC50 (T47D [11]): 6.33 µM; TGI (MDA-MB-468 [12]): 1.18 µM |
| Cc1ccc(-c2nc3nc(-c4ccc(Cl)cc4)nc(N4CCCNCC4)c3o2)cc1 | 179 | 176 | 151 | 1 | 136 | 154 | 1.7 | 6.75 | 3.39 | 1.87 | 6.21 | 3.37 | 1.93 | 4.17 | 1.9 | 3.61 | 1.94 | 4.14 | 1.78 | 6.59 | LC50 (50% lethal concentration) (Hs-578T [9]): 9.02 µM; LC50 (concentration giving 50% net cell kill) (BT-549 [10]): 6.86 µM; CC50 (T47D [11]): 8.84 µM; TGI (MDA-MB-468 [12]): 3.42 µM |
| Cc1ccc(-c2nc(N3CCNCC3)c3oc(-c4ccccc4)nc3n2)cc1 | 175 | 179 | 72 | 15 | 158 | 131 | 1.85 | 7.6 | 3.75 | 1.62 | 5.77 | 3.06 | 2.53 | 7.69 | 13.8 | 31.6 | 1.81 | 3.83 | 1.81 | 7.98 | LC50 (50% lethal concentration) (Hs-578T [9]): > 100 µM; LC50 (concentration giving 50% net cell kill) (BT-549 [10]): 72.7 µM; CC50 (T47D [11]): 8.07 µM; TGI (MDA-MB-468 [12]): 3.8 µM |
| Cc1ccc(-c2nc(N3CCNCC3)c3oc(-c4ccc(C)cc4)nc3n2)cc1 | 173 | 172 | 1 | 17 | 63 | 133 | 1.72 | 7.86 | 3.68 | 1.74 | 6.81 | 3.44 | 2.27 | 5.83 | 1.71 | 3.32 | 11.4 | 37.4 | 2.13 | 13.5 | LC50 (50% lethal concentration) (Hs-578T [9]): > 100 µM; LC50 (concentration giving 50% net cell kill) (BT-549 [10]): 6.48 µM; CC50 (T47D [11]): > 100 µM; TGI (MDA-MB-468 [12]): 4.77 µM |
| c1ccc(-c2nc(N3CCCNCC3)c3oc(-c4ccccc4)nc3n2)cc1 | 132 | 180 | 131 | 126 | 123 | 171 | 1.41 | 5.69 | 2.83 | 1.56 | 5.65 | 2.97 | 1.86 | 4.13 | 1.73 | 3.18 | 1.69 | 3.48 | 1.48 | 5.54 | LC50 (50% lethal concentration) (Hs-578T [9]): 9.16 µM; LC50 (concentration giving 50% net cell kill) (BT-549 [10]): 5.86 µM; CC50 (T47D [11]): 7.15 µM; TGI (MDA-MB-468 [12]): 2.87 µM |
| Cc1ccc(-c2nc3nc(-c4ccc(F)cc4)nc(N4CCCNCC4)c3o2)cc1 | 172 | 185 | 176 | 177 | 164 | 176 | 1.23 | 7.14 | 2.96 | 1.63 | 5.91 | 3.11 | 1.78 | 3.69 | 1.66 | 3.37 | 1.85 | 3.94 | 1.58 | 6.41 | LC50 (50% lethal concentration) (Hs-578T [9]): 7.63 µM; LC50 (concentration giving 50% net cell kill) (BT-549 [10]): 6.85 µM; TGI (MDA-MB-468 [12]): 3.18 µM |
| Cc1ccc(-c2nc(N3CCCNCC3)c3oc(-c4ccccc4)nc3n2)cc1 | 175 | 192 | 130 | 19 | 167 | 176 | 1.59 | 7.45 | 3.44 | 1.77 | 6.06 | 3.27 | 1.94 | 4.22 | 1.62 | 3.14 | 2.02 | 4 | 1.55 | 6.75 | LC50 (50% lethal concentration) (Hs-578T [9]): 9.21 µM; CC50 (T47D [11]): 7.94 µM; TGI (MDA-MB-468 [12]): 3.24 µM |
| Cc1ccc(-c2nc3nc(-c4ccc(Br)cc4)nc(N4CCCNCC4)c3o2)cc1 | 176 | 157 | 130 | 1 | 108 | 165 | 1.78 | 6.91 | 3.51 | 1.93 | 8.5 | 4.05 | 17.2 | 37.1 | 16 | 34.6 | 3.06 | 13.9 | 3.98 | 52.5 | LC50 (50% lethal concentration) (Hs-578T [9]): 80.2 µM; LC50 (concentration giving 50% net cell kill) (BT-549 [10]): 75 µM; CC50 (T47D [11]): 65.5 µM; TGI (MDA-MB-468 [12]): 15.9 µM |
| Cc1ccc(-c2nc3nc(-c4ccc(F)cc4)nc(N4CCNCC4)c3o2)cc1 | 174 | 129 | 106 | 1 | 127 | 46 | 1.66 | 7.4 | 3.51 | 1.86 | 7.09 | 3.63 | 2.06 | 5.12 | 13.6 | 30.1 | 2.3 | 6.92 | 1.74 | 6.56 | LC50 (50% lethal concentration) (Hs-578T [9]): 37 µM; LC50 (concentration giving 50% net cell kill) (BT-549 [10]): 66.8 µM; CC50 (T47D [11]): > 100 µM; TGI (MDA-MB-468 [12]): 3.38 µM |
| c1ccc(-c2nc(N3CCNCC3)c3nc(-c4ccccc4)oc3n2)cc1 | 169 | 181 | 11 | 3 | 157 | 137 | 1.7 | 7.54 | 3.58 | 1.67 | 6.13 | 3.2 | 1.87 | 4.11 | 1.67 | 3.24 | 1.94 | 4.19 | 1.93 | 6.94 | LC50 (50% lethal concentration) (Hs-578T [9]): 9.05 µM; LC50 (concentration giving 50% net cell kill) (BT-549 [10]): 6.27 µM; TGI (MDA-MB-468 [12]): 3.66 µM |
